Screening data deposited in PubChem BioAssay by several laboratories.
Only some compounds are listed: those with a hit (about 1.9% of all), similar ones and a draw of the others.
Scp-1 inhibitor: Scp-1 (human) phosphatase inhibition | Q9GZU7 | Recombinant Scp1, phosphopeptide, malachite green phosphate absorbance | inhibition, % at 20 µM | hit rate 0.88% among 340,000 | AID 493091;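 active = inhibition above about 50% at 20 µM, limit read from the data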
Target sequence (Q9GZU7 76-261 limits assumed): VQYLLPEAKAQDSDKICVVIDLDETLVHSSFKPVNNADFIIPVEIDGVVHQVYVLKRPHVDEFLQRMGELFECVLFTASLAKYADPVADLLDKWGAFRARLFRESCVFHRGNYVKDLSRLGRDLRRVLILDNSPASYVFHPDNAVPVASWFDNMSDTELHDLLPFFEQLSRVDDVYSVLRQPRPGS
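Material: truncated SCP-1 phosphatase (76-261aa) / Buffer or medium: 50 mM Tris acetate pH 5.5, 0.005% Tween-20, 10 mM MgCl2 / Compound dosing: one concentration, 20 µM, with 1.0% DMSO / Incubation: 45 min room-temperature reaction, 5 min colour, 30 min stabiliser / Detection: colorimetric free-phosphate detection, absorbance 630 nm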
LMPTP inh: LMPTP (human) inhibition; recombinant LMPTP-A, OMFP fluorogenic substrate, fluorescence intensity; inhibition, % at 20 µM; hit rate 0.22% among 360,000; AID 651560;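 active = compounds that cut the enzyme signal by at least half of the control window in the single-dose screen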
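test system = LMPTP-A | amount = 0.625 nM LMPTP-A final | reagent = fluorogenic phosphatase substrate OMFP at 400 µM final | incubation = 50 min at room temperature | benchmarks = no-enzyme low control, uninhibited high control | medium = Bis-Tris pH 6.0, DTT, detergent | signal = fluorescence intensity of OMFP turnover product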
PP5 inh: PP5 (human) phosphatase inhibition. hit rate 0.18% among 320,000. AID 1987. inhibition, % at 6.7 µM. P53041. purified PP5c, OMFP substrate fluorescence;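 active = inhibition above the campaign's mean inhibition across all tested compounds plus 3 SD, cut at about 9.5% in these data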
Target sequence (P53041 whole entry, looked up): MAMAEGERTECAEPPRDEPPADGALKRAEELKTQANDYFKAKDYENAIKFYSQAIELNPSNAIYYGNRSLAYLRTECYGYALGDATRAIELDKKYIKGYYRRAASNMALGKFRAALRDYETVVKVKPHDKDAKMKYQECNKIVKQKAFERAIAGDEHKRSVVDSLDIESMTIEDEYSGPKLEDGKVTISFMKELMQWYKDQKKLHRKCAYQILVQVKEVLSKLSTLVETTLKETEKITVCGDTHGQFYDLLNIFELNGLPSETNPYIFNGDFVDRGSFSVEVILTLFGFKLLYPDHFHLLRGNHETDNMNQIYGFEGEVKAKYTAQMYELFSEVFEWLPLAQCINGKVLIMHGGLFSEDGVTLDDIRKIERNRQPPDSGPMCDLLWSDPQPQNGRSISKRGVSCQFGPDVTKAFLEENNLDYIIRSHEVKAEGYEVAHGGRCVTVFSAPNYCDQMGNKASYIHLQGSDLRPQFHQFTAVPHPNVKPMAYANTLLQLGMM
STEP inh: STEP (human) phosphatase inhibition; recombinant STEP, OMFP fluorogenic substrate, fluorescence; AID 588621; hit rate 0.25% among 360,000; inhibition, % at 20 µM; P54829;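 active = inhibition at 20 µM, scaled per plate between control wells, above about 37%, limit read from the data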
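System: STEP (striatal-enriched tyrosine phosphatase) enzyme, cell-free; medium: Bis-Tris pH 6.0 buffer with DTT, detergent; dosing: 20 µM, 1% DMSO; times: reaction 20 min, ambient temperature; detection: fluorescence, 480/540 nm; read-out basis: normalized % inhibition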
PP1 counter: PP1-alpha (human) inhibition in PP5 counter-screen. AID 2235. purified PP1alpha, OMFP fluorescence. inhibition, % at 6.7 µM. hit rate 0.9% among 320,000;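 active = inhibition above the mean inhibition of all tested compounds plus 3 SD, computed separately for each screening campaign, cut at about 15% in these data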
A number is an active result; – = inactive; · = not tested or not shown.

SMILES	Scp-1 inhibitor	LMPTP inh	PP5 inh	STEP inh	PP1 counter
CCn1c(C)[n+](CCOC(C)=O)c2cc(Cl)c(Cl)cc21	–	–	–	–	–
CCOc1cccc(C2C(C(=O)c3ccc(C)o3)=C(O)C(=O)N2c2nnc(C)s2)c1 (stereo not drawn)	–	–	·	–	·
Cc1ccc(OCC(=O)Nc2cc(NC(=O)COc3ccc(C)c(C)c3)cc(C(=O)O)c2)cc1C	–	–	–	–	16.4
Cc1cc(N2CCN(c3ccc([N+](=O)[O-])c4cccnc34)CC2)c2ccccc2n1	–	97	–	–	–
Cc1ccc(C)c(COC(=O)c2cc(S(=O)(=O)N3CCCCC3)ccc2N2CCOCC2)c1	–	–	–	–	–
CN1/C(=C\C(=S)NC(=O)c2cccc(Br)c2)C(C)(C)c2ccccc21	–	–	–	–	–
Cc1cc(N2CCN(c3nc(-c4ccccc4)cs3)CC2)c2ccccc2n1	–	82	–	–	–
CCC(=O)c1ccc(OCC(=O)Nc2nc(C)cs2)cc1	–	–	·	–	·
O=C(/C=C/c1ccco1)Nc1ccccc1C(=O)O	54	–	–	–	–
O=C(O)c1ccc(-n2cccc2/C=C2/NC(=O)N(c3cccc(Cl)c3)C2=O)cc1	77.2	–	·	43.2	·
O=C(Nc1cccc(-c2nc3ncccc3o2)c1)c1cc2ccccc2o1	–	–	–	–	–
COc1ccc(-c2csc3nc(C)nc(N4CCCCC4)c23)cc1OC	–	–	–	–	–
COC(C[C@H]1O[C@H]1[C@@H](O)[C@H](C)OCc1ccccc1)OC	–	–	·	–	·
CC(CCCN1CCCC1)Nc1ccnc2cc(Cl)ccc12 (stereo not drawn)	–	76	·	–	·
Cc1ccc(-n2c(C)cc(/C=N/Nc3ccc([N+](=O)[O-])cn3)c2C)cc1	101.9	–	–	–	–
COc1ccc(CCNC(=O)C2CC(c3ccc(C(F)(F)F)cc3)=NO2)cc1 (stereo not drawn)	–	–	–	–	–
C=CCC[C@@H](Cc1ccc(F)cc1)C(=O)OC[C@@H](Cc1c[nH]c2ccccc12)NC(=O)[C@@H](CC=C)CC(=O)N[C@H](CO)Cc1ccccc1	–	60	·	–	·
Cc1ccc(S(=O)(=O)Nc2ccccc2C(=O)Nc2nc(-c3ccc(F)cc3)cs2)cc1	–	–	–	–	16.7
Oc1ccc(/C=N/Nc2ccccc2)cc1	–	–	–	–	–
CCCCOc1ccc(C(=O)NCC(=O)N(C)Cc2nc3ccccc3c(=O)[nH]2)cc1	–	–	–	–	–
Cc1nc2ccc(C(=O)N/N=C/c3cc([N+](=O)[O-])ccc3O)cc2[nH]1	–	–	–	48.8	–
CCc1nc(N)nc(N)c1-c1ccc(Cl)c(N=[N+]=[N-])c1	–	57.9	·	–	·
CCC(C(=O)NC1CCCC1)N(C(=O)Cn1nnc(-c2ccc(C)o2)n1)c1cnc2ccccc2c1 (stereo not drawn)	–	–	–	–	–
Cc1ccc(C(=O)C2=C(O)C(=O)N(Cc3cccnc3)C2c2cccc(Oc3ccccc3)c2)o1 (stereo not drawn)	–	·	–	·	45
COc1cccc(-c2nc(SCC(=O)Nc3nc(-c4ccccc4)c(C)s3)[nH]c(=O)c2C#N)c1	–	–	–	–	17
SMILES	Scp-1 inhibitor	LMPTP inh	PP5 inh	STEP inh	PP1 counter
Cc1cccc(/C=N/NC(=O)c2ccc(NC(=O)c3ccc(Cl)cc3)cc2)n1	–	–	–	–	15.4
O=C(CN1CCN(c2ccccc2F)CC1)c1ccc2cc[nH]c2c1	–	67	–	–	–
CCCCCCNC(=O)N[C@@H](C(=O)NCCC[C@H]1CN2C(=NC[C@@H]2Cc2ccccc2)N1CCc1cccc(OC)c1)C(C)C	92.0	·	–	·	–
COC(=O)c1cc(O)cc(OC)c1Oc1cc(C)cc(O)c1C(=O)O	58.2	–	–	–	–
N#Cc1c(-c2c(Cl)cccc2Cl)noc1/C=C/Nc1ccc(C(=O)O)cc1	–	–	–	–	–
CCS(=O)(=O)N1CCC(C(=O)Oc2ccccc2Cl)CC1	–	–	–	–	–
O=C(N1CCN(Cc2ccccc2)CC1)C12CC3CC(CC(C3)C1)C2	–	–	–	–	–
CC(C)S(=O)(=O)c1csc(C(=O)Nc2ccc(F)cc2)c1N	91.6	–	–	–	–
O=c1cc(O)c2c(=O)n(Cc3ccccc3)c3ccccc3c2o1	–	–	–	–	28.9
CC(=O)N(CCN1CCOCC1)Cc1cc2cc3c(cc2nc1Cl)OCO3	–	–	–	–	–
O=C(/C=C/c1ccco1)NC(=S)Nc1cccc(C(=O)O)c1	64	–	–	–	–
CN1CCN(C(=O)c2ccc(S(=O)(=O)N(C)c3ccccc3)cc2)CC1	·	–	·	–	·
COc1ccc(C(=O)NNC(=O)c2snnc2C)cc1	–	–	–	–	–
CSc1nc(N)n2nc(-c3ccc(Cl)cc3)cc2n1	–	–	–	–	–
COC(=O)Cc1ccc(NC(=S)N2CCCC(CO)C2)cc1 (stereo not drawn)	–	–	–	–	–
CCOc1ccc(/C=C/C2=Cc3c(sc(NC(=O)CSc4n[nH]c(N)n4)c3C#N)C(C)(C)C2)cc1	–	–	–	–	22
CC(C)c1ccc(S(=O)(=O)/N=C2/C=C(Sc3ncn[nH]3)C(=O)c3ccccc32)cc1	–	–	11	–	–
COc1ccc(C(=O)COC(=O)c2ccc3c(c2)OCCO3)c(OC)c1	–	–	·	–	·
COc1cccc(-c2cc3nc4c(c(NCC(C)(C)CN(C)C)n3n2)CCCC4)c1	–	–	–	–	–
C[N+]12CCCCC1C(COC(=O)c1ccc3c(c1)OCO3)CCC2 (stereo not drawn)	106	–	–	–	–
O=C(NNC(=O)c1cc2cc(Br)ccc2oc1=O)c1ccc(O)cc1O	60.1	53.6	–	48.9	–
CC(C)NC(=O)CC1OC(=O)c2ccccc21 (stereo not drawn)	–	–	–	–	–
O=C1CC(=C(c2ccccc2)c2ccccc2)C(=O)N1CCCN1CCN(c2cccc(Cl)c2)CC1	–	–	–	–	17
Cc1cccc2sc(NNC(=O)c3ccc(S(=O)(=O)N4CCc5ccccc5C4)cc3)nc12	–	–	–	–	16
Cc1ccc([N+](=O)[O-])cc1-c1ccc(/C=C(\C#N)c2[nH]nc(N)c2C#N)o1	–	71.4	–	–	–
SMILES	Scp-1 inhibitor	LMPTP inh	PP5 inh	STEP inh	PP1 counter
Cc1ccc(NC(=O)c2ccc3nsnc3c2)c(Cl)c1	–	–	–	–	–
O=C1C2C3CCC(O3)C2C(=O)N1c1cccc(O)c1 (stereo not drawn)	–	–	–	–	–
CSc1ccc(S(=O)(=O)NCC(=O)OCC(=O)N2CC(C)CC(C)C2)cc1[N+](=O)[O-] (stereo not drawn)	–	–	–	–	–
Cc1cc(C)c2nc(NNC(=O)c3ccc(S(=O)(=O)N4CCCCC4)cc3)sc2c1	–	–	–	–	16
CCOC(=O)N1CCN(S(=O)(=O)c2ccc(C(=O)Nc3nnc(CC)o3)cc2)CC1	–	–	–	–	–
Oc1c(CN2CCOCC2)cc(COCc2ccccc2)c2cccnc12	–	–	–	–	15.5
O=C(O)CC(CCc1ccccc1)OC1OC(CO)C(O)C(O)C1O (stereo not drawn)	–	–	–	–	–
N=C1/C(=C\c2ccc(-c3cc(Cl)cc(Cl)c3)o2)C(=O)N=C2SC=C(c3ccccc3)N12	–	–	–	–	–
